SR-BI HDL uptake: mouse SR-BI HDL lipid transfer inhibition; Q61009; ldlA[mSR-BI] CHO cells, DiI-HDL uptake fluorescence, 3 h; inhibition, % at 12.5 µM; actives 0.96% (n = 320,000); AID 488896;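 active = mean replicate inhibition of at least 70% and a set share of replicates each scoring 70 or more; inconclusive = meets just one of the two criteria; inactive = fails both criteria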
SR-BI uptake up: enhances SR-BI lipid uptake from DiI-HDL; activation, % at 12.5 µM; actives 0.096% (n = 320,000); CHO ldlA[mSR-BI] cells, DiI-HDL uptake fluorescence, 3 h; 100 = double the neutral-control signal;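 active = mean replicate activation of at least 60% and every replicate at or above 60%; inconclusive = mean or all-replicate condition met, but not both; inactive = mean below 60% and not all replicates reaching 60%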
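material = CHO ldlA[mSR-BI] cells | medium = Ham's F12 with 0.5% BSA, HEPES 25 mM, pH 7.4 | reagent = fluorescent DiI-HDL, 10 µg/mL final | compound dosing = single-point compound dose | incubation = 3 h, 37 °C | measured by = bottom-read fluorescence, 550/595 nm | measure = HDL uptake via cellular fluorescence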
AHR activator: activates the human aryl hydrocarbon receptor; AHR-responsive luciferase reporter cells, luminescence; activation, % at 5 µM; actives 2.5% (n = 320,000); in the data active = activation above about 47%
GASC-1 inh: human JMJD2C demethylase inhibition. inhibition, % at 2.35 µM. GST-JMJD2C(1-420) H3K9me3 demethylation, DELFIA europium. actives 0.069% (n = 330,000);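 active = more than half of a compound's replicate wells show inhibition beyond 50%, single wells judged on their own value; inconclusive = some, but no more than half, of replicates pass 50% inhibition; inactive = no replicate passes 50% inhibition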;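 note: signal counts dimethyl H3K9 product captured on neutravidin plate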
Target sequence (Q9H3R0 1-420 limits assumed): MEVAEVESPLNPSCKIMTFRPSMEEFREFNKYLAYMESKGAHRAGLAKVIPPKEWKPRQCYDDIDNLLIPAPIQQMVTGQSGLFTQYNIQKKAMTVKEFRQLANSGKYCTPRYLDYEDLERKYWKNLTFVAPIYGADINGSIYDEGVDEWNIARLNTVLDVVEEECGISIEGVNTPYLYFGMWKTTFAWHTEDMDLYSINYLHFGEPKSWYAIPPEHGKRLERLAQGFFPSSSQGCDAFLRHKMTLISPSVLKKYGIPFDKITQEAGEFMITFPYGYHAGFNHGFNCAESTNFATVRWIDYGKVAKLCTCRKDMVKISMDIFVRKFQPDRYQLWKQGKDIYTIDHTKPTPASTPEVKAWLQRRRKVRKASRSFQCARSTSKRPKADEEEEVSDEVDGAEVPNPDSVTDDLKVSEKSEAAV
GAA850 FXN act: increases GAA850 frataxin promoter reporter activity; HEK293 lucGAA850 FXN promoter luciferase reporter, 24 h; percent of 10 µM SAHA response; activation, % at 6 µM; actives 0.56% (n = 360,000); AID 540364;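 active = activation above the average of all compounds screened plus 3 SD, cutoff fixed separately per campaign, cut at about 7.5% in these data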
Large screens that a line does not name were inactive. Only some compounds are listed: those with a hit (about 3.7% of all), similar ones and a draw of the others.

Cc1nc(Cl)sc1C(=O)Nc1ccccc1Cl	none
NNC(=O)c1ccc(CSc2cccc3cccnc23)cc1	none
COC(=O)c1ccccc1NC1=C/C(=N\S(=O)(=O)c2ccc(C(=O)O)cc2)c2ccccc2C1=O	AHR activator 62
O=C(COC(=O)COc1ccccc1Cc1ccccc1)Nc1cccnc1Cl	none
COc1cc(Cl)c(C)cc1NC(=O)CNC(=O)Cn1cnc2ccccc2c1=O	SR-BI HDL uptake 85.0
Cc1cc(SCC(=O)c2ccc3c(c2)OCO3)nc2ccccc12	AHR activator 63.7
CC1(C(=O)NS(=O)(=O)c2cccc(OC(F)F)c2)CCN1C(=O)CC(c1ccccc1)c1ccccc1 (configuration not stated)	none (no result: SR-BI HDL uptake, SR-BI uptake up, AHR activator, GASC-1 inh)
COc1ccc(CCN2CC(C(=O)NCCc3cn[nH]c3)CCC2=O)cc1 (configuration not stated)	none
Cc1cc(SCC(=O)c2cc3ccccc3o2)nc2ccccc12	AHR activator 51.6
NS(=O)(=O)c1ccc(N/N=C/c2ccc3c(c2)OCO3)c([N+](=O)[O-])c1	SR-BI HDL uptake inconclusive, AHR activator 113.9
O=C(Nc1ccc(C(=O)N2CCOCC2)cc1)C1CCCC1	none (no result: AHR activator, GASC-1 inh)
O=C(CSc1nnc2ccc(-c3cccnc3)nn12)Nc1ccc(F)cc1	AHR activator 60.8, GASC-1 inh inconclusive
COc1cc2c(cc1OC)CN(Cc1cc(=O)oc3cc(C)c(C)cc13)CC2	none
[O-][n+]1c2cc(C(F)(F)F)ccc2c2n1CCN=C2c1ccc(Cl)cc1	AHR activator 62.6
CCC(C)Sc1ccc([C@H]2N[C@@](CC(C)C)(C(=O)OC)[C@H]3C(=O)N(CC)C(=O)[C@@H]23)cc1 (some centres not stated)	GASC-1 inh inconclusive
COc1ccccc1CNC(=O)c1oc2ccccc2c1C	none
COc1ccc(-c2cc(C(F)(F)F)n3nc(C(=O)NCCN4CCOCC4)cc3n2)cc1	SR-BI HDL uptake 77
O=C(N/N=C/c1ccc(Cl)cc1Cl)c1cccc(N2CCCC2=O)c1	SR-BI HDL uptake 84.8
O=P(NC1CCCCC1)(c1ccccc1)c1ccccc1	none (no result: AHR activator, GASC-1 inh)
Cc1cc(C)cc(C(=O)Nc2nc3ccccc3[nH]2)c1	AHR activator 57
O=c1[nH]c(/C=C/c2ccc(Br)cc2)nc2c1cnn2-c1ccccc1	AHR activator 54 (no result: SR-BI HDL uptake, SR-BI uptake up, GAA850 FXN act)
N#Cc1ccc(NC(=O)Cn2cnc(S(=O)(=O)N3CCc4ccccc43)c2)cc1	none
CCc1ccc(C(=O)Nc2nc3ccccc3[nH]2)cc1	AHR activator 51
Cc1ccccc1/C=N/Nc1nc2ccccc2[nH]1	AHR activator 65
O=C(N/N=C/c1ccccn1)c1ccccc1	none
CCn1nc(C)c(/C=N\NC(=O)c2cccc(OC)c2)c1C	AHR activator 49
O=C(O)Cn1c(=O)c2c3c(sc2n(Cc2ccc(Cl)cc2Cl)c1=O)CCCC3	none (no result: AHR activator)
CC1(C(=O)NS(=O)(=O)c2cccs2)CCN1C(=O)C1(c2ccc(Cl)cc2)CCC1 (configuration not stated)	none (no result: SR-BI HDL uptake, SR-BI uptake up, AHR activator, GASC-1 inh)
O=c1[nH]c(CSc2cccc[n+]2[O-])nc2ccccc12	AHR activator 48 (no result: SR-BI HDL uptake, SR-BI uptake up)
O=C(Nc1ccccc1O)c1cccc(NC(=O)c2ccco2)c1	AHR activator 54
FCCCOc1ccc(-c2ccnc(-c3ccccc3)n2)cc1	AHR activator 51.7
S=C(NCc1ccco1)Nc1ccc(Cl)c(Cl)c1	none
CC1CCN(C(=O)c2ccccc2SCC(=O)NCC2CCCCC2)CC1	SR-BI uptake up 588
Cc1nc2cc(-c3ccccc3)nn2c(C)c1CCC(=O)NC(C)c1ccc2c(c1)OCCO2 (configuration not stated)	SR-BI HDL uptake 77.0
Cc1ccccc1CNC(=O)c1ccc(Cl)c([N+](=O)[O-])c1	none
COc1cc(C(=O)Nc2nc3ccc(S(C)(=O)=O)cc3s2)cc(OC)c1C	none
Cc1nn(-c2ccccc2)c(Cl)c1/C=N/NC(=O)c1cccnc1	none
CCC(=O)Nc1ccc(Cl)c(NC(=S)NC(=O)c2ccco2)c1	SR-BI HDL uptake 96
O=C(Nc1ccccc1)c1ccc(NCCc2ccccc2)c([N+](=O)[O-])c1	AHR activator 50
COc1ccc(CCNC(=O)Cn2c(=O)n(-c3ccc(C)c(F)c3)c(=O)c3sccc32)cc1OC	none (no result: SR-BI HDL uptake, SR-BI uptake up)
COc1cc2c(cc1NC(=O)CSc1nnc(Cc3cccs3)n1Cc1ccco1)oc1ccccc12	none
COc1ccc(OCC#CCn2ccnc2)cc1	none
CCOC(=O)/C(=C\c1ccc(OC(F)F)cc1)C1=Nn2c(nnc2-c2ccc(Cl)cc2)SC1	SR-BI HDL uptake 89, GAA850 FXN act 8.2
Clc1nc(-c2ccccc2)cc(-c2ccc(Br)cc2)n1	AHR activator 68.5
COc1ccc2nc(NC(=O)c3cc(C)oc3C)sc2c1	SR-BI HDL uptake 83
COc1cc(-c2cc(-c3nnco3)c3ccccc3n2)cc(OC)c1OC	none
O=C(Nc1ccccc1)c1ccccc1OCc1ccc(F)cc1	SR-BI HDL uptake 74
COc1ccc([C@H]2CC(=O)C=C(c3ccc(Cl)c(Cl)c3)C2)cc1	none (no result: GASC-1 inh)
CN(C(=O)COC(=O)c1ccccc1Nc1ccccc1)c1c(N)n(Cc2ccccc2)c(=O)[nH]c1=O	SR-BI HDL uptake 72.3
CCCCNC(=O)c1cc2c(C)cc(C)cc2[nH]1	AHR activator 55
Cc1nn(C)c(Oc2ccccc2)c1CCNS(=O)(=O)c1ccccc1	none
C/C(=N\Nc1ccc([N+](=O)[O-])cc1)c1ccc(O)cc1	SR-BI HDL uptake 74
Cc1cccc(Cl)c1OCCCCn1ccnc1	AHR activator 57
S=C(Nc1ccc(N2CCOCC2)cc1)Nc1ccc2snnc2c1	AHR activator 55
Cc1c(C(=O)Nc2ccc(Cl)cn2)oc2ccccc12	AHR activator 63.9
Cc1cc2nc(CN(C)C(=O)C3CCC(=O)N(C4CCCC4)C3)[nH]c2cc1C (configuration not stated)	none (no result: SR-BI HDL uptake, SR-BI uptake up, AHR activator, GASC-1 inh)
CC1CCC(NC(=O)CN2C(=O)c3cccnc3Oc3ccc(Cl)cc32)CC1 (configuration not stated)	none
COc1ccccc1N1CC(C(=O)Nc2cc(C(F)(F)F)ccc2N2CCCC2)CC1=O (configuration not stated)	none
Cc1nn(Cc2ccccc2)c(C)c1/C=N/NC(=O)c1cccnc1	AHR activator 71
O=C(Nc1ccc(O)cc1)c1ccccc1OCc1ccccc1	none (no result: AHR activator)
c1ccc(-c2ccc(-c3cn4c(n3)CCC4)cc2)cc1	none
CC(NC(=O)COC(=O)c1c[nH]c2ccccc12)c1ccccc1 (configuration not stated)	AHR activator 56
O=C(Nc1ccn(Cc2c(F)c(F)cc(F)c2F)n1)c1ccc(COc2ccc(Cl)cc2Cl)o1	none
C/C(=N\NC(=O)c1cc(-c2ccc(Cl)s2)[nH]n1)c1ccncc1	AHR activator 49.8
CCN(CC)c1ccc(C(=O)N/N=C/c2ccccc2OC(F)F)cc1	SR-BI HDL uptake 86
Oc1oc(-c2ccccc2)nc1C=Nc1cccc2ccccc12	none
CC(C)Oc1ccccc1/C=N/NC(=O)c1ccccc1Cl	SR-BI HDL uptake 77.0
COc1cc([C@H]2c3[nH]c4ccccc4c3C[C@H]3C(=O)N4[C@@H](c5cc(OC)c(OC)c(OC)c5)c5[nH]c6ccccc6c5C[C@H]4C(=O)N23)cc(OC)c1OC	GASC-1 inh inconclusive
Cc1cccc(N2C(=O)N3[C@H](c4ccc(F)cc4)[C@@H]4C(=O)N(C5CCCCC5)C(=O)[C@@H]4[C@]3(Cc3ccc(Cl)cc3)C2=O)c1	none
Cc1nn(-c2ccccc2)c(N2CCCC2)c1/C=N/NC(=S)Nc1cc(C(F)(F)F)ccc1Cl	SR-BI HDL uptake 86.4
CCOC(=O)c1nc2ccc(C)cc2c2c1C1CC(c3c(Cl)cccc31)N2C(=O)OCc1ccccc1 (configuration not stated)	none (no result: SR-BI HDL uptake, SR-BI uptake up, AHR activator, GASC-1 inh)
COc1ccc(NCc2ccccc2[N+](=O)[O-])cc1OC	none
COc1cc(/C=C/C(=O)c2ccc3c(c2)OCO3)cc(OC)c1OC	none
COc1cccc(C2=Nn3c(nnc3-c3ccccc3O)SC2)c1	AHR activator 57.6
